This is an account of results in ChEMBL document CHEMBL3244401, “Prostaglandins and congeners. 15. Synthesis and bronchodilator activity of dl-11-deoxy-15- or 16-alkylprostaglandins” (1977).

As usually defined, the ED50 is the midpoint of the dose-response relation. For orientation: inhibition in vivo means the drop in the measured response relative to a control, in per cent.

The structures appear in SMILES notation. Bounds are passed on as bounds.

Holding throughout (format): functional
In test [1] the test system is Cavia porcellus. The experiment in a line: Bronchodilatory activity in iv dosed Hartley guinea pig assessed as inhibition of acetylcholine-induced spasm administered 3 to 4 times at 15 mins interval starting 2 mins post challenge. The essentials:
(§1)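 Urethane-anesthetized (1.5 g/kg ip), gallamine-curarized Hartley guinea pigs (either sex, 250-500 g), ventilated at 60 strokes/min. Acetylcholine (40-150 μg/kg, 12-s iv infusions every 5 min) set to raise tracheal pressure 20-50 cm water. Compounds (sodium salts in water; esters in 10% aqueous ethanol) given iv over 1 min. Spasm amplitude expressed as % variation from control. ED50 from semilog regression; ≥4 animals.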

Test [2] relates to Cavia porcellus. Nature of the test: Bronchodilatory activity in iv dosed Hartley guinea pig assessed as inhibition of histamine-induced spasm administered 3 to 4 times at 15 mins interval starting 2 mins post challenge. The essentials: (§2)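 Hartley guinea pigs (either sex, 250-500 g) under urethane (1.5 g/kg ip) plus iv gallamine, artificially ventilated. Histamine was infused iv for 12 s every 5 min to raise tracheal pressure 20-50 cm water. Salts were given iv in water and esters in 10% aqueous ethanol, 3-4 log-spaced doses. Read-out was % variation in spasm amplitude versus control; ED50 (-50%) by semilog regression; ≥4 animals.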

In test [3] the test system is Cavia porcellus. The experiment in a line: Bronchodilatory activity in iv dosed Hartley guinea pig assessed as inhibition of serotonin-induced spasm administered 3 to 4 times at 15 mins interval starting 2 mins post challenge. The essentials: (§3)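 Serotonin (7.5-30 μg/kg iv, 12-s injections every 5 min) induced bronchospasm (20-50 cm water rise) in ventilated, urethane/gallamine-treated Hartley guinea pigs (250-500 g). After three matched control spasms, test agent was given iv over 1 min 2 min later, repeated at 15-min intervals, 3-4 log doses. Water was the vehicle for salts and 10% aqueous ethanol for esters. Intratracheal pressure was recorded; ED50 from semilog regression of % variation; ≥4 animals.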

For test [4], the system named is Cavia porcellus. The experiment in a line: Bronchodilatory activity in Hartley guinea pig assessed as inhibition of histamine-induced spasm at 3.2 mg/kg, iv administered 3 to 4 times at 15 mins interval starting 2 mins post challenge. The gist of the method: as §2
The subject of test [5] is Cavia porcellus. The experiment in a line: Bronchodilatory activity in Hartley guinea pig assessed as inhibition of serotonin-induced spasm at 3.2 mg/kg, iv administered 3 to 4 times at 15 mins interval starting 2 mins post challenge. The essentials: as §3
Test [6] has as its system Cavia porcellus. The experiment in a line: Bronchodilatory activity in Hartley guinea pig assessed as inhibition of acetylcholine-induced spasm at 3.2 mg/kg, iv administered 3 to 4 times at 15 mins interval starting 2 mins post challenge. The gist of the method:
as §1

The subject of test [7] is Cavia porcellus. Nature of the test: Bronchodilatory activity in iv dosed Hartley guinea pig assessed as lowest dose required for >/= 50% inhibition of histamine-induced spasm administered 3 to 4 times at 15 mins interval starting 2 mins post challenge. The essentials: as §2
Test [8] relates to Cavia porcellus. The experiment in a line: Bronchodilatory activity in iv dosed Hartley guinea pig assessed as lowest dose required for >/= 50% inhibition of serotonin-induced spasm administered 3 to 4 times at 15 mins interval starting 2 mins post challenge. The gist of the method:
as §3

Test [9] has as its system Cavia porcellus. Nature of the test: Bronchodilatory activity in iv dosed Hartley guinea pig assessed as lowest dose required for >/= 50% inhibition of acetylcholine-induced spasm administered 3 to 4 times at 15 mins interval starting 2 mins post challenge. The essentials:
as §1

As to `CCCCC(C)[C@@H](O)/C=C/C1CCC(=O)[C@@H]1C/C=C\CCCC(=O)O` (mixture of isomers), the ED50 came to 87.5 µg/kg in the test on Cavia porcellus [1], 2.99 µg/kg in the test with Cavia porcellus [2] and 39.9 µg/kg in the test with Cavia porcellus [3].
As for `CCCCC(C)(C)[C@@H](O)/C=C/C1CCC(=O)[C@@H]1CCCCCC(C(=O)OCC)c1ccccc1` (mixture of isomers), the inhibition in vivo at 3.2 mg/kg with Cavia porcellus [4], with Cavia porcellus [5] and in the test with Cavia porcellus [6] was under 50% each time.
With `CCCCC[C@](C)(O)/C=C/C1CCC(=O)[C@@H]1CCCCOCC(=O)OCC` (mixture of isomers), the results for the ED50 in the test with Cavia porcellus [1], in the test on Cavia porcellus [2] and in the test on Cavia porcellus [3] were 618 µg/kg, 282 µg/kg and 78.8 µg/kg, respectively.
Take `CCCCC(CC)[C@H](O)/C=C/C1CCC(=O)[C@@H]1CCCCCCC(=O)O` (mixture of isomers): the ED50 came out at 113 µg/kg in the test on Cavia porcellus [1], 32 µg/kg with Cavia porcellus [7] and 9.77 µg/kg with Cavia porcellus [3].
On to `CCCCC(C)(C)[C@@H](O)/C=C/C1CCC(=O)[C@@H]1CCCCCCC(=O)O` (mixture of isomers), for which the ED50 was found to be 135 µg/kg in the test on Cavia porcellus [1], 107 µg/kg in the test on Cavia porcellus [2] and 19 µg/kg with Cavia porcellus [3].
On to `CCCCC(C)(C)[C@@H](O)/C=C/C1CCC(=O)[C@@H]1CCCCOCC(=O)O` (mixture of isomers), for which the figures for the ED50 with Cavia porcellus [8], in the test on Cavia porcellus [1] and in the test with Cavia porcellus [2] were 32 µg/kg, 558 µg/kg and 373 µg/kg, respectively.
With `CCCCC(CC)[C@H](O)/C=C/C1CCC(=O)[C@@H]1C/C=C\CCCC(=O)O` (mixture of isomers), the inhibition in vivo at 3.2 mg/kg with Cavia porcellus [4] and with Cavia porcellus [6] was under 50% each time. The ED50 in the test with Cavia porcellus [3] amounted to 79.1 µg/kg.
As to `CCCCC(C)(C)[C@@H](O)/C=C/C1CCC(=O)[C@@H]1CCCCCC(C(=O)O)c1ccccc1` (mixture of isomers), the inhibition in vivo at 3.2 mg/kg in the test on Cavia porcellus [4], with Cavia porcellus [5] and in the test with Cavia porcellus [6] was under 50% each time.
On to `CCCCC(C)[C@@H](O)/C=C/C1CCC(=O)[C@@H]1CCCCCCC(=O)O` (mixture of isomers), for which the ED50 in the test on Cavia porcellus [1] turned out to be 9.89 µg/kg; with Cavia porcellus [2], 73.2 µg/kg; in the test with Cavia porcellus [3] it was 7.01 µg/kg.
Turning to `CCCCC(C)[C@@H](O)/C=C/C1CCC(=O)[C@@H]1CCCCCCC(=O)OCC` (mixture of isomers), the ED50 stood at 396 µg/kg in the test with Cavia porcellus [1], 32000 µg/kg with Cavia porcellus [7] and 99.3 µg/kg with Cavia porcellus [3].
Take `CCCCC[C@](C)(O)/C=C/C1CCC(=O)[C@@H]1CCCCOCC(=O)O` (mixture of isomers): the ED50 in the test on Cavia porcellus [1] was 73.7 µg/kg; in the test on Cavia porcellus [2] it was 25.6 µg/kg; in the test with Cavia porcellus [3], 121 µg/kg.
For `CCCCC(C)(C)[C@H](O)/C=C/C1CCC(=O)[C@@H]1CCCCCC(C(=O)O)c1ccccc1` (mixture of isomers), the inhibition in vivo at 3.2 mg/kg with Cavia porcellus [4], in the test on Cavia porcellus [5] and in the test on Cavia porcellus [6] was under 50% in each case.
Turning to `CCCCC(C)[C@H](O)/C=C/C1CCC(=O)[C@@H]1C/C=C\CCCC(=O)OCC` (mixture of isomers), the ED50 was 65700 µg/kg with Cavia porcellus [2] and 179000 µg/kg in the test on Cavia porcellus [3]. Besides, the inhibition in vivo at 3.2 mg/kg in the test on Cavia porcellus [6] was under 50%.
On to `CCCCC(CC)[C@@H](O)/C=C/C1CCC(=O)[C@@H]1C/C=C\CCCC(=O)O` (mixture of isomers), for which the inhibition in vivo at 3.2 mg/kg in the test on Cavia porcellus [4] and with Cavia porcellus [6] was under 50% each time. Further, the ED50 with Cavia porcellus [3] was determined as 2.21e+09 µg/kg.
For `CCCCC(C)(C)[C@H](O)/C=C/C1CCC(=O)[C@@H]1CCCCCC(C)C(=O)O` (mixture of isomers), the inhibition in vivo at 3.2 mg/kg in the test on Cavia porcellus [4], in the test with Cavia porcellus [5] and with Cavia porcellus [6] was under 50% throughout.
Take `CCCCC(C)[C@@H](O)/C=C/C1CCC(=O)[C@@H]1C/C=C\CCCC(=O)OCC` (mixture of isomers): the ED50 is over 320 µg/kg in the test on Cavia porcellus [1], 1.37 µg/kg with Cavia porcellus [2] and 9.65 µg/kg in the test with Cavia porcellus [3].
For `CCCCC(C)(C)[C@H](O)/C=C/C1CCC(=O)[C@@H]1CCCCOCC(=O)OCC` (mixture of isomers), the ED50 with Cavia porcellus [1] is 96.7 µg/kg; in the test with Cavia porcellus [2], 69.6 µg/kg; in the test with Cavia porcellus [3], 123 µg/kg.
In the case of `CCCCC(C)(C)[C@@H](O)/C=C/C1CCC(=O)[C@@H]1CCCCCC(C)C(=O)O` (mixture of isomers), the inhibition in vivo at 3.2 mg/kg in the test with Cavia porcellus [4], in the test with Cavia porcellus [5] and in the test with Cavia porcellus [6] was under 50% throughout.
For the compound `CCCCC(C)[C@H](O)/C=C/C1CCC(=O)[C@@H]1CCCCCCC(=O)O` (mixture of isomers), the ED50 was over 320 µg/kg in the test on Cavia porcellus [1], 320 µg/kg with Cavia porcellus [7] and 346 µg/kg in the test with Cavia porcellus [3].
Take `CCCCC(CC)[C@@H](O)/C=C/C1CCC(=O)[C@@H]1CCCCCCC(=O)O` (mixture of isomers): the ED50 in the test on Cavia porcellus [7] was 32 µg/kg; in the test on Cavia porcellus [3], over 3.2 µg/kg. Also, the inhibition in vivo at 3.2 mg/kg in the test with Cavia porcellus [6] is under 50%.
As to `CCCCC(CC)[C@H](O)/C=C/C1CCC(=O)[C@@H]1CCCCCCC(=O)OCC` (mixture of isomers), the ED50 came out at 145 µg/kg in the test on Cavia porcellus [1], 32 µg/kg with Cavia porcellus [7] and 1.11e+09 µg/kg in the test on Cavia porcellus [3].
In the case of `CCCCC(C)(C)[C@@H](O)/C=C/C1CCC(=O)[C@@H]1CCCCOCC(=O)OCC` (mixture of isomers), the ED50 with Cavia porcellus [1] stood at 349 µg/kg; in the test on Cavia porcellus [2], 194 µg/kg; in the test on Cavia porcellus [3], 209 µg/kg.
In the case of `CCCCC(C)(C)[C@H](O)/C=C/C1CCC(=O)[C@@H]1CCCCCC(C(=O)OCC)c1ccccc1` (mixture of isomers), the inhibition in vivo at 3.2 mg/kg in the test on Cavia porcellus [4], with Cavia porcellus [5] and with Cavia porcellus [6] was under 50% throughout.
On to `CCCCC[C@H](O)/C=C/C1CCC(=O)[C@@H]1CCCCCCC(=O)O` (mixture of isomers), for which the ED50 in the test with Cavia porcellus [1] was over 32 µg/kg; with Cavia porcellus [2] it was 3.4 µg/kg; in the test with Cavia porcellus [3], 397 µg/kg.
Consider `CCCCC[C@](C)(O)/C=C/C1CCC(=O)[C@@H]1CCCCCCC(=O)O` (mixture of isomers), for which the ED50 in the test with Cavia porcellus [2] amounted to 4.24 µg/kg; in the test with Cavia porcellus [9] it was 3.2 µg/kg; in the test on Cavia porcellus [3] it was 6.99 µg/kg.
With `CCCCC(C)(C)[C@H](O)/C=C/C1CCC(=O)[C@@H]1CCCCCCC(=O)O` (mixture of isomers), the ED50 turned out to be 42.9 µg/kg in the test with Cavia porcellus [1], 4.17 µg/kg with Cavia porcellus [2] and 25.9 µg/kg in the test on Cavia porcellus [3].
For the compound `CCCCC(C)(C)[C@H](O)/C=C/C1CCC(=O)[C@@H]1CCCCOCC(=O)O` (mixture of isomers), the ED50 in the test on Cavia porcellus [1] worked out at 550 µg/kg; with Cavia porcellus [3], 185 µg/kg.
Regarding `CCCCC(CC)[C@@H](O)/C=C/C1CCC(=O)[C@@H]1CCCCCCC(=O)OCC` (mixture of isomers), the ED50 is 2.7e+09 µg/kg in the test with Cavia porcellus [2] and 1.74e+09 µg/kg in the test with Cavia porcellus [3]. In addition, in the test with Cavia porcellus [6], the inhibition in vivo at 3.2 mg/kg was under 50%.
`CCCCC(C)[C@H](O)/C=C/C1CCC(=O)[C@@H]1C/C=C\CCCC(=O)O` (mixture of isomers): the figures for the ED50 in the test with Cavia porcellus [1], in the test on Cavia porcellus [2] and with Cavia porcellus [3] were 1.63 µg/kg, 108000 µg/kg and 1.35 µg/kg, respectively.
In the case of `CCCCC(C)[C@H](O)/C=C/C1CCC(=O)[C@@H]1CCCCCCC(=O)OCC` (mixture of isomers), the ED50 in the test with Cavia porcellus [8] is 320 µg/kg; with Cavia porcellus [7], 32000 µg/kg. In addition, in the test on Cavia porcellus [6], the inhibition in vivo at 3.2 mg/kg was under 50%.
